The record followed here is ChEMBL document CHEMBL4334487, “Cytotoxic Microcolin Lipopeptides from the Marine Cyanobacterium Moorea producens” (J Nat Prod, 2019).

The assay has as its system NCI-H460. Briefly: Cytotoxicity against human NCI-H460 cells assessed as reduction in cell viability incubated for 48 hrs by MTT assay. It is filed as functional, cell-based. The note with it: NCI-H460, 48 h. In outline: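 H-460 non-small-cell lung carcinoma cells in RPMI-1640 with 10% FBS and 1% penicillin/streptomycin, used within 28 passages per frozen batch. Seeded at 3.33 × 10^4 cells/mL, adhered 24 h, then treated 48 h. Ten concentrations from 30 μM down by 0.3164-fold serial dilution; 1% DMSO negative control, doxorubicin positive control.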
In general terms: Tetrazolium dyes change colour on reduction, which living cells bring about.
Take `CCCC[C@@H](C)C[C@@H](C)C(=O)N(C)[C@@H](CC(C)C)C(=O)N[C@H](C(=O)N(C)[C@H](C(=O)N1C[C@@H](O)C[C@H]1C(=O)O)C(C)C)[C@@H](C)OC(C)=O`: the IC50 was determined as 510 nM.
Under `CCCC[C@@H](C)C[C@@H](C)C(=O)N(C)[C@@H](CC(C)C)C(=O)N[C@H](C(=O)N[C@H](C(=O)N1CCC[C@H]1C(=O)N1C(=O)C=C[C@@H]1C)C(C)C)[C@@H](C)OC(C)=O` stands 69 nM; under `CCCC[C@@H](C)C[C@@H](C)C(=O)N(C)[C@@H](CC(C)C)C(=O)N[C@H](C(=O)N(C)[C@H](C(=O)N1CCC[C@H]1C(=O)N1C(=O)C=C[C@@H]1C)C(C)C)[C@@H](C)OC(C)=O`, 910 nM; under `CCCC[C@@H](C)C[C@@H](C)C(=O)N(C)[C@@H](CC(C)C)C(=O)N[C@H](C(=O)N(C)[C@H](C(=O)N1CCC[C@H]1C(=O)N1C(=O)CC[C@@H]1C)C(C)C)[C@@H](C)O`, more than 30000 nM.
Regarding `CCCC[C@@H](C)C[C@@H](C)C(=O)N(C)[C@@H](CC(C)C)C(=O)N[C@H](C(=O)N(C)[C@H](C(=O)N1C[C@@H](O)C[C@H]1C(=O)N1C(=O)CC[C@@H]1C)C(C)C)[C@@H](C)O`, the IC50 is 2000 nM.
Turning to `CCCC[C@@H](C)C[C@@H](C)C(=O)N(C)[C@@H](CC(C)C)C(=O)N[C@H](C(=O)N(C)[C@H](C(=O)N1C[C@@H](O)C[C@H]1C(=O)N1C(=O)C=C[C@@H]1C)C(C)C)[C@@H](C)O`, the concentration for half-maximal inhibition (IC50) was 75 nM.
As to `CCCC[C@@H](C)C[C@@H](C)C(=O)N(C)[C@@H](C=C(C)C)C(=O)N[C@H](C(=O)N(C)[C@H](C(=O)N1C[C@@H](O)C[C@H]1C(=O)N1C(=O)C=C[C@@H]1C)C(C)C)[C@@H](C)O`, the IC50 turned out to be 160 nM.
Regarding `CCCC[C@@H](C)C[C@@H](C)C(=O)N(C)[C@@H](CC(C)C)C(=O)N[C@H](C(=O)N(C)[C@H](C(=O)N1CCC[C@H]1C(=O)N1C(=O)CC[C@@H]1C)C(C)C)[C@@H](C)OC(C)=O`, the IC50 stood at 5000 nM.
`CCCC[C@@H](C)C[C@@H](C)C(=O)N(C)[C@@H](CC(C)C)C(=O)N[C@H](C(=O)N(C)[C@H](C(=O)N1CCC[C@H]1C(=O)N1C(=O)C=C[C@@H]1C)C(C)C)[C@@H](C)O`: the IC50 was 650 nM.
As to `CCCC[C@@H](C)C[C@@H](C)C(=O)N(C)[C@@H](CC(C)C)C(=O)N[C@H](C(=O)N(C)[C@H](C(=O)N1C[C@@H](O)C[C@H]1C(=O)N1C(=O)C=C[C@@H]1C)C(C)C)[C@@H](C)OC(C)=O`, the IC50 stood at 6 nM.
As for `CCCC[C@@H](C)C[C@@H](C)C(=O)N(C)[C@@H](C=C(C)C)C(=O)N[C@H](C(=O)N(C)[C@H](C(=O)N1CCC[C@H]1C(=O)N1C(=O)C=C[C@@H]1C)C(C)C)[C@@H](C)OC(C)=O`, the 50% inhibitory concentration (IC50) stood at 1000 nM.
Under `CCCCCC[C@@H](C)C(=O)N(C)[C@@H](CC(C)C)C(=O)N[C@H](C(=O)N(C)[C@H](C(=O)N1C[C@@H](O)C[C@H]1C(=O)N1C(=O)C=C[C@@H]1C)C(C)C)[C@@H](C)OC(C)=O` stands 47 nM; under `CCCC[C@@H](C)C[C@@H](C)C(=O)N(C)[C@@H](CC(C)C)C(=O)N[C@H](C(=O)N(C)[C@H](C(=O)N1C[C@@H](O)C[C@H]1C(=O)N1C(=O)C=C[C@@H]1C)C(C)C)[C@@H](C)OC(=O)CC`, 200 nM.
With `CCCC[C@@H](C)C[C@@H](C)C(=O)N(C)[C@@H](CC(C)C)C(=O)N[C@H](C(=O)N(C)[C@H](C(=O)N1C[C@@H](O)C[C@H]1C(=O)N1C(=O)CC[C@@H]1C)C(C)C)[C@@H](C)OC(C)=O`, the IC50 was determined as 2800 nM.
On to `CCCC[C@@H](C)C[C@@H](C)C(=O)N(C)[C@@H](C=C(C)C)C(=O)N[C@H](C(=O)N(C)[C@H](C(=O)N1C[C@@H](O)C[C@H]1C(=O)N1C(=O)C=C[C@@H]1C)C(C)C)[C@@H](C)OC(C)=O`, for which the 50% inhibitory concentration (IC50) is 37 nM.
In the case of `CCCCCC[C@@H](C)C(=O)N(C)[C@@H](CC(C)C)C(=O)N[C@H](C(=O)N(C)[C@H](C(=O)N1CCC[C@H]1C(=O)N1C(=O)C=C[C@@H]1C)C(C)C)[C@@H](C)OC(C)=O`, the IC50 was 550 nM.
For the compound `COc1cccc2c1C(=O)c1c(O)c3c(c(O)c1C2=O)C[C@@](O)(C(=O)CO)C[C@@H]3O[C@H]1C[C@H](N)[C@H](O)[C@H](C)O1` [DOXORUBICIN], the 50% inhibitory concentration (IC50) turned out to be 180 nM.

Usually IC50 stands for the concentration at which inhibition is half-maximal.
